According to ChEMBL document CHEMBL1147483, “Novel p38 inhibitors with potent oral efficacy in several models of rheumatoid arthritis” (Bioorg Med Chem Lett, 2004):

Experiments:
[1] = Oral bioavailability; format: ADME, organism-based; conditions: rat, in vivo
[2] = Half life was determined; format: ADME, organism-based; conditions: rat, in vivo
Cytochrome P450 2C9 = Cytochrome P450 2C9 (Homo sapiens, UniProt P11712); assay: Inhibition of human cytochrome P450 2C9; format: ADME
Cytochrome P450 3A4 = Cytochrome P450 3A4 (Homo sapiens, UniProt P08684); assay: Inhibition of human cytochrome P450 3A4; format: ADME
Cytochrome P450 1A2 = molecular target: T1, Cytochrome P450 1A2 (Homo sapiens, UniProt P05177); assay: Inhibition of human cytochrome P450 1A2; format: ADME
T1 sequence (P05177 whole entry): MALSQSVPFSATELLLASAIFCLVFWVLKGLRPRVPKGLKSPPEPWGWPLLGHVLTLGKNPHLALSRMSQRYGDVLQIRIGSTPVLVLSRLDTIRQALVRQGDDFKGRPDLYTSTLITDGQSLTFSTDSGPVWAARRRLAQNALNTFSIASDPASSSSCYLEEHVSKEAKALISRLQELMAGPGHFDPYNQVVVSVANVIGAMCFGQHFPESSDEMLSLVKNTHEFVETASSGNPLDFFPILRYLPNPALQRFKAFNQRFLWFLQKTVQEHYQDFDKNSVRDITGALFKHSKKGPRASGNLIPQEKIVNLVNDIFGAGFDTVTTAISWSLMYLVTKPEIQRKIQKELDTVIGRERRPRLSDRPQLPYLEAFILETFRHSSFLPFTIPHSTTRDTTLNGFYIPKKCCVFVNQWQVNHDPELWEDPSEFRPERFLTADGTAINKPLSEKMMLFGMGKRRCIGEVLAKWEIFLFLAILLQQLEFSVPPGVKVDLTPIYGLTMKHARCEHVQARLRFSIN

[3] = molecular target: Mast/stem cell growth factor receptor Kit (Homo sapiens, UniProt P10721); assay: Inhibition of human c-Kit kinase
Outline: (§1)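 In-house kinase selectivity panel against human kinases; IC50 (µM) determined.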

Cytochrome P450 2D6 = Cytochrome P450 2D6 (Homo sapiens, UniProt P10635); assay: Inhibition of human cytochrome P450 2D6; format: ADME
[4] = molecular target: Cyclin-dependent kinase 1 (Homo sapiens, UniProt P06493); assay: Inhibition of human cyclin-dependent kinase 1; outline: as §1
[5] = molecular target: Insulin-like growth factor 1 receptor (Homo sapiens, UniProt P08069); assay: Inhibition of human insulin-like growth factor I receptor; outline: as §1
Mus musculus [6] = assay: Dose required to inhibit of LPS (20 mg/kg, injected i.v. 1 hr […] dosing) induced TNF-alpha release in mice upon oral administration; format: functional
Mus musculus [7] = assay: Inhibition of LPS induced TNF-alpha release in mice following p.o. administration.; format: functional; set-up: concentration or dose not given beside the values
Outline: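 LPS (20 mg/kg) given i.v. 1 h after dosing. Blood taken 1 h later; plasma TNF-α by mouse-specific ELISA. Reported as % inhibition or as ED50 (mg/kg p.o.).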

[8] = molecular target: Mitogen-activated protein kinase 14 (Mus musculus, UniProt P47811); assay: Inhibition of murine phosphorylated His-Mitogen-activated protein kinase p38 alpha.
[9] = molecular target: Prostaglandin G/H synthase 1 (Homo sapiens, UniProt P23219); assay: Inhibition of human prostaglandin G/H synthase 1, COX-1
Rattus norvegicus [10] = assay: Percent swelling of joints in rats immunized with Mycobacterium tuberculosis was determined on day 20 after 25 mg/kg peroral administration; format: functional; conditions: route oral
Outline: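 Female Wistar rats (adjuvant-induced arthritis) immunized with Mycobacterium tuberculosis on day 0; compounds given orally at 25 mg/kg twice daily (2 × 25 mg/kg p.o. per day) from day 14 to day 20; joint swelling measured on day 20 and expressed as % swelling.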

[11] = molecular target: Proto-oncogene tyrosine-protein kinase Src (Homo sapiens, UniProt P12931); assay: Inhibition of human c-Src; outline: as §1
[12] = molecular target: Mitogen-activated protein kinase 8 (Homo sapiens, UniProt P45983); assay: Inhibition of human c-Jun N-terminal kinase 1; outline: as §1
[13] = molecular target: Vascular endothelial growth factor receptor 2 (Homo sapiens, UniProt P35968); assay: Inhibition of human vascular endothelial growth factor receptor 2; outline: as §1
[14] = molecular target: Mitogen-activated protein kinase 9 (Homo sapiens, UniProt P45984); assay: Inhibition of human c-Jun N-terminal kinase 2; outline: as §1
[15] = molecular target: Tyrosine-protein kinase ABL1 (Homo sapiens, UniProt P00519); assay: Inhibition of human c-Abl; outline: as §1
Homo sapiens = organism: Homo sapiens; assay: Inhibition of LPS/IFN-gamma stimulated TNF-alpha release in human peripheral blood mononuclear cells after 3h of incubation.; format: functional, cell-based
Outline: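 Human PBMCs from healthy volunteers incubated with inhibitor and stimulated with LPS/IFN-γ for 3 h. TNF-α in supernatants measured by ELISA; IC50 derived.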

Rattus norvegicus [16] = assay: Dose required to inhibit bovine nasalseptum type II collagen induced arthritis in rats after administration on day 13; format: functional; conditions: 312 h
Outline: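 Female WAG×BUF/F1 rats immunized intradermally with bovine nasal septum type II collagen in Freund's incomplete adjuvant; swelling starts ~10 days after immunization. Oral dosing once daily for 10 days, beginning day 13 when swelling was nearly maximal. ED50 (mg/kg p.o.) derived for inhibition of joint swelling.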

[17] = molecular target: T2, Epidermal growth factor receptor (Homo sapiens, UniProt P00533); assay: Inhibition of human Epidermal growth factor receptor, HER-1
[18] = molecular target: T2, Epidermal growth factor receptor; assay: Inhibition of human epidermal growth factor receptor
[19] = molecular target: Hepatocyte growth factor receptor (Homo sapiens, UniProt P08581); assay: Inhibition of human Met proto-oncogene tyrosine kinase
[20] = molecular target: RAF proto-oncogene serine/threonine-protein kinase (Homo sapiens, UniProt P04049); assay: Inhibition of human RAF proto-oncogene serine/threonine-protein kinase; outline: as §1

Chain of Cytochrome P450 2D6 (P10635 whole entry): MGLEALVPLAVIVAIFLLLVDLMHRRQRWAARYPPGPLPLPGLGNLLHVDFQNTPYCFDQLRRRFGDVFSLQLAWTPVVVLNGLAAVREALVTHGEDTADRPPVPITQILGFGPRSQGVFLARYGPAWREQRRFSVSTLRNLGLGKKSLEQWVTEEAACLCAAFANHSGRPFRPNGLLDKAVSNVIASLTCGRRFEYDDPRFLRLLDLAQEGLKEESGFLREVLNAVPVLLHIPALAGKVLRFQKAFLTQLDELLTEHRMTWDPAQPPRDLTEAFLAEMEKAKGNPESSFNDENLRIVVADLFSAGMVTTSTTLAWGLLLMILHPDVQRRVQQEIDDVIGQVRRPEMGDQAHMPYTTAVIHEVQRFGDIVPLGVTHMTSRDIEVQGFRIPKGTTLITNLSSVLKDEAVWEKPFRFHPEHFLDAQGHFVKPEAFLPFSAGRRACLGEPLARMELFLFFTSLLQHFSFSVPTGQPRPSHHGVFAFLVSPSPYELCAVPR
Chain of Cytochrome P450 3A4 (P08684 whole entry): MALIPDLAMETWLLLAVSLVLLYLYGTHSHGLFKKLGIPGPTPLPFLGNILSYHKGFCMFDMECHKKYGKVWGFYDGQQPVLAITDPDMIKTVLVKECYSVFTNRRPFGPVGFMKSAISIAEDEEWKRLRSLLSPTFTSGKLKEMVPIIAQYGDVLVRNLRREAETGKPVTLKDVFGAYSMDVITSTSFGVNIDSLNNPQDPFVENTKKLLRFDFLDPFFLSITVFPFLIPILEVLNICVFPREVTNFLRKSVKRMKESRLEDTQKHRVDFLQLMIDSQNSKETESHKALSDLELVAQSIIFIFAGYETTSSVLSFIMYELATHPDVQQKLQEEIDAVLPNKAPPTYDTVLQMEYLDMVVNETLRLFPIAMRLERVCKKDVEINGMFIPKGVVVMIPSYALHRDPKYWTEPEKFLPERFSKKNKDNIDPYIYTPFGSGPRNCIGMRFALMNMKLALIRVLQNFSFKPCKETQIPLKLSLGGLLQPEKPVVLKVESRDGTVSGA
Chain of Cytochrome P450 2C9 (P11712 whole entry): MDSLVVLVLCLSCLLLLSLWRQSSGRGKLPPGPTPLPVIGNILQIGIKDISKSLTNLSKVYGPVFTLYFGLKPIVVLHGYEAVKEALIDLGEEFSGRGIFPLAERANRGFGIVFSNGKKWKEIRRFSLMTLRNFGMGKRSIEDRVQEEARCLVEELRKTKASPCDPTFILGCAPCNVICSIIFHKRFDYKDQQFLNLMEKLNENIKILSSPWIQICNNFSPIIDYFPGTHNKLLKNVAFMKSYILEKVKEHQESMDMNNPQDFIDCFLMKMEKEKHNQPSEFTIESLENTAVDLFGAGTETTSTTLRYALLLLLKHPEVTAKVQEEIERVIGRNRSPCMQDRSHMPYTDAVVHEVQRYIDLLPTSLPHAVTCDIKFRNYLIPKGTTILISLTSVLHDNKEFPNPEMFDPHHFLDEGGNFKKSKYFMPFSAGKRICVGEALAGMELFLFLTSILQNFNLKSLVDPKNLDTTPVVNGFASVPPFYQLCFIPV
Chain of Vascular endothelial growth factor receptor 2 (P35968 whole entry): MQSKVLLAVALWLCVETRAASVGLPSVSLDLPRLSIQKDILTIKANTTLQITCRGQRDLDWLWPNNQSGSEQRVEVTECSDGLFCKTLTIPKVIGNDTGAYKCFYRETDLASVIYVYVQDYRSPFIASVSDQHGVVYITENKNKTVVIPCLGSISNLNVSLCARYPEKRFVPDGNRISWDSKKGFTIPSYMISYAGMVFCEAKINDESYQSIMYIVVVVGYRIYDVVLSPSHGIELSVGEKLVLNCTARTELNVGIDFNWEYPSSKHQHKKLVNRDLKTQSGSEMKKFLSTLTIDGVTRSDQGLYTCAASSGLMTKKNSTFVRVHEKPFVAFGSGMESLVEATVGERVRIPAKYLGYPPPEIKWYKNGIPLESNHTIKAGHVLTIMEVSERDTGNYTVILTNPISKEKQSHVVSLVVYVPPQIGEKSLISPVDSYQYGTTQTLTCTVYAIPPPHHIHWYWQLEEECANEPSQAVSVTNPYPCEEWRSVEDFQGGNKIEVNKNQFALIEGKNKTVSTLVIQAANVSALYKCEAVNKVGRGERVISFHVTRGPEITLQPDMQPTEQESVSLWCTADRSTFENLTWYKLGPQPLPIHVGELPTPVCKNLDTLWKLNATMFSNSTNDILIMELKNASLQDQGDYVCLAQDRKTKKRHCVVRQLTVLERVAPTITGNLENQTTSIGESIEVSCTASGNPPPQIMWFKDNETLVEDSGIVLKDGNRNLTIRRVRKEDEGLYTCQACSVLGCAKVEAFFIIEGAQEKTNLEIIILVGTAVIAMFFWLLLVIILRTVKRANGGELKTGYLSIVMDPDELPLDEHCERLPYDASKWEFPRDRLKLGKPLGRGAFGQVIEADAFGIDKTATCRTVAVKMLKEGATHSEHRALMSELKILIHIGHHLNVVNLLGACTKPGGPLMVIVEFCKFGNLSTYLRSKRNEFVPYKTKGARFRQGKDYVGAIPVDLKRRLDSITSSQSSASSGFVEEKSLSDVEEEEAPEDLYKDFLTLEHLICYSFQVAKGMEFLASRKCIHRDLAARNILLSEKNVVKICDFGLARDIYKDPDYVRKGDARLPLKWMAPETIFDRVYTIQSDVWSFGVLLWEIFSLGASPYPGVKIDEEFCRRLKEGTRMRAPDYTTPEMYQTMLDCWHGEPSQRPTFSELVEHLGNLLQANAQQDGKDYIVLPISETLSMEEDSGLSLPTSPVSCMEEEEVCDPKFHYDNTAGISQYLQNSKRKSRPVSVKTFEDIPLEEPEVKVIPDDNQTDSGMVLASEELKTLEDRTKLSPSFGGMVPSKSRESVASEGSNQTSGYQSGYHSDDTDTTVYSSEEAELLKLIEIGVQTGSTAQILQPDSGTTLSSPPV
Chain of Proto-oncogene tyrosine-protein kinase Src (P12931 2-536 limits assumed): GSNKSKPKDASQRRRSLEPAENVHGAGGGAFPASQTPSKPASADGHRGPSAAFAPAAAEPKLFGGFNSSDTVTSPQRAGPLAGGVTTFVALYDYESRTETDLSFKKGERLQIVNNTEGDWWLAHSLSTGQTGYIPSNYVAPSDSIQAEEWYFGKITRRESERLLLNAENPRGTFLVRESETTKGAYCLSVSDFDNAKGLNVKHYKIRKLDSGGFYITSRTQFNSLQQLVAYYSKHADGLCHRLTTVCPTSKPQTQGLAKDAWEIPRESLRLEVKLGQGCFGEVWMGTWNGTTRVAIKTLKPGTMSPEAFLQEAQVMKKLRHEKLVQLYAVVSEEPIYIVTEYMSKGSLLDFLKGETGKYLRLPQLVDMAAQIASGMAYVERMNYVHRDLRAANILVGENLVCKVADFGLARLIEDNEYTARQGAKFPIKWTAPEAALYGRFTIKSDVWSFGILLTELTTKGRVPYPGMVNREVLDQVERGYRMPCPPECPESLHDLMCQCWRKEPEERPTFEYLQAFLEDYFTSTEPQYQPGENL
Chain of Cyclin-dependent kinase 1 (P06493 whole entry): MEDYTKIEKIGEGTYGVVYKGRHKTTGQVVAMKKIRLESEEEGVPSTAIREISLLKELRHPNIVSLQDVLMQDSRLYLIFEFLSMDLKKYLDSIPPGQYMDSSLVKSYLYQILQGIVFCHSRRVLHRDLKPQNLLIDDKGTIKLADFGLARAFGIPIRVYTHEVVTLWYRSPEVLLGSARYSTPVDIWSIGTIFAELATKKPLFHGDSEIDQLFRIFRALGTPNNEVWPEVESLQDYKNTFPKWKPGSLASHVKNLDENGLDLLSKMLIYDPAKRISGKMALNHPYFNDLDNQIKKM
Chain of Mitogen-activated protein kinase 8 (P45983 whole entry): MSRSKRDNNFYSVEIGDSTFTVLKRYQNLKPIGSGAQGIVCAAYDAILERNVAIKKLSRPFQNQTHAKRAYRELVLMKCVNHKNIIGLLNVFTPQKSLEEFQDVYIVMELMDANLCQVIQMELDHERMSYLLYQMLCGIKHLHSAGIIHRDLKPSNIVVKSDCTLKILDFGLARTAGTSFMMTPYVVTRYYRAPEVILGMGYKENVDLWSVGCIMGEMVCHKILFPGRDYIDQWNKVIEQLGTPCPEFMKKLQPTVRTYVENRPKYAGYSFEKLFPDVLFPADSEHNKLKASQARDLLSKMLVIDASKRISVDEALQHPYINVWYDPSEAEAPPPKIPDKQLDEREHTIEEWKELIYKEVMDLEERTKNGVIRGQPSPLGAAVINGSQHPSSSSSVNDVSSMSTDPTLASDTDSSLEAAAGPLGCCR
Chain of Mitogen-activated protein kinase 14 (P47811 whole entry): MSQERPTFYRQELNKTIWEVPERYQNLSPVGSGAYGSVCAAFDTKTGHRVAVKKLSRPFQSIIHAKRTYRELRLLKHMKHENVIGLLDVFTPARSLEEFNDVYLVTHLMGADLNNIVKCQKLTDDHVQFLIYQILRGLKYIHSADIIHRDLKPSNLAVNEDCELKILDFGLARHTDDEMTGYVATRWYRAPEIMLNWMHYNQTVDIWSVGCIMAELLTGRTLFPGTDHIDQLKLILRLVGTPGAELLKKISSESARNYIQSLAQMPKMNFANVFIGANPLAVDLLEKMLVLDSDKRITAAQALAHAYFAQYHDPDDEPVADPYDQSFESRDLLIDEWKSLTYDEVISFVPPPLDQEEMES
Chain of Mitogen-activated protein kinase 9 (P45984 whole entry): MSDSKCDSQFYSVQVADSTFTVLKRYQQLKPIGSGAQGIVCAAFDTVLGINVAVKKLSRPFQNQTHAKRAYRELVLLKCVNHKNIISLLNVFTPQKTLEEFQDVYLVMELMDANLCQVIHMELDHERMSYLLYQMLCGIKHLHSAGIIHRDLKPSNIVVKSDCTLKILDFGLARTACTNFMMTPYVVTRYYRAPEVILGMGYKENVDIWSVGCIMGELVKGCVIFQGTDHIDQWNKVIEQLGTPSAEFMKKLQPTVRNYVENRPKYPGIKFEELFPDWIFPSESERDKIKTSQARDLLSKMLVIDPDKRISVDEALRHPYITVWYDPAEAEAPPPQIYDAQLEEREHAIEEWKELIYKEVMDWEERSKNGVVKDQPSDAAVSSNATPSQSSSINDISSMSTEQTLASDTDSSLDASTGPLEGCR

CN1CCC(O)(c2cn(-c3ccnc(NC4CCCC4)n3)c(-c3cccc(C(F)(F)F)c3)n2)CC1
bioavailability [1]: 23.2%
half-life [2]: 3.5 h
IC50 (Cytochrome P450 2C9): > 2000 nM
IC50 (Cytochrome P450 3A4): > 2000 nM
IC50 (Cytochrome P450 1A2): > 2000 nM
IC50 [3]: > 10000 nM
IC50 (Cytochrome P450 2D6): > 2000 nM
IC50 [4]: > 10000 nM
IC50 [5]: > 10000 nM
ED50 (Mus musculus [6]): 1.07 mg/kg
Inhibition (Mus musculus [7]): 94%
IC50 [8]: 29 nM
IC50 [9]: > 80000 nM
Swelling (Rattus norvegicus [10]): 58%
IC50 [11]: > 10000 nM
IC50 [12]: > 10000 nM
IC50 [13]: > 10000 nM
IC50 [14]: 4660 nM
IC50 [15]: > 10000 nM
IC50 (Homo sapiens): 1 nM
ED50 (Rattus norvegicus [16]): 9.51 mg/kg

C[C@H](Nc1nccc(-n2c(-c3ccc(F)cc3)nc3nc(N4CCN(C)CC4)ccc32)n1)c1ccccc1
Inhibition (Mus musculus [7]): 83%
IC50 [8]: 6 nM
IC50 (Homo sapiens): 1 nM

C[C@H](Nc1cc(-c2sc(C3(O)CCN(C)CC3)nc2-c2ccc(F)cc2)ccn1)c1ccccc1
Inhibition (Mus musculus [7]): 94%
IC50 [8]: 5 nM
IC50 (Homo sapiens): 1 nM

FC(F)(F)c1cccc(-c2nc(C3CCNCC3)cn2-c2ccnc(NC3CCCCC3)n2)c1
Inhibition (Mus musculus [7]): 77%
IC50 [8]: 8 nM
IC50 (Homo sapiens): 2 nM

Fc1ccc(-c2nc(C3CCNCC3)cn2-c2ccnc(NC3CCCCC3)n2)cc1
Inhibition (Mus musculus [7]): 29%
IC50 [8]: 5 nM
IC50 (Homo sapiens): 0.8 nM

C[C@H](Nc1cc(-c2sc(C3CCN(C)CC3)nc2-c2ccc(F)cc2)ccn1)c1ccccc1
bioavailability [1]: 20.3%
half-life [2]: 12.5 h
IC50 (Cytochrome P450 2C9): > 2000 nM
IC50 (Cytochrome P450 3A4): > 2000 nM
IC50 (Cytochrome P450 1A2): > 2000 nM
IC50 [3]: > 10000 nM
IC50 (Cytochrome P450 2D6): > 2000 nM
IC50 [4]: > 10000 nM
IC50 [17]: 1100 nM
IC50 [18]: 700 nM
IC50 [5]: > 10000 nM
IC50 [19]: > 10000 nM
ED50 (Mus musculus [6]): 2.06 mg/kg
Inhibition (Mus musculus [7]): 88%
IC50 [8]: 18 nM
IC50 [9]: > 80000 nM
IC50 [20]: 2100 nM
Swelling (Rattus norvegicus [10]): 57%
IC50 [11]: 8000 nM
IC50 [12]: 1900 nM
IC50 [13]: 1700 nM
IC50 [14]: 261 nM
IC50 [15]: > 10000 nM
IC50 (Homo sapiens): 0.6 nM
ED50 (Rattus norvegicus [16]): 7 mg/kg

CN1CCC(O)(c2nc(-c3ccc(F)cc3)c(-c3ccncc3)s2)CC1
IC50 (Homo sapiens): 145 nM

CN1CCN(c2ccc3c(n2)nc(-c2ccc(F)cc2)n3-c2ccnc(NC3CCCC3)n2)CC1
bioavailability [1]: 72.8%
half-life [2]: 4.1 h
IC50 (Cytochrome P450 2C9): > 2000 nM
IC50 (Cytochrome P450 3A4): > 2000 nM
IC50 (Cytochrome P450 1A2): > 2000 nM
IC50 [3]: > 10000 nM
IC50 (Cytochrome P450 2D6): > 2000 nM
IC50 [4]: > 10000 nM
IC50 [5]: > 10000 nM
IC50 [19]: > 10000 nM
ED50 (Mus musculus [6]): 1.41 mg/kg
Inhibition (Mus musculus [7]): 94%
IC50 [8]: 15 nM
IC50 [9]: > 80000 nM
IC50 [20]: > 10000 nM
Swelling (Rattus norvegicus [10]): 55%
IC50 [11]: > 10000 nM
IC50 [12]: 1500 nM
IC50 [13]: > 10000 nM
IC50 [14]: 47 nM
IC50 [15]: > 10000 nM
IC50 (Homo sapiens): 1 nM
ED50 (Rattus norvegicus [16]): 4.22 mg/kg

CN1CCC(O)(c2nc(-c3ccc(F)cc3)c(-c3ccncc3)o2)CC1
IC50 (Homo sapiens): 180 nM

CN1CCC(O)(c2nc(-c3ccc(F)cc3)c(-c3ccncc3)[nH]2)CC1
IC50 (Homo sapiens): 15 nM

C[C@H](Nc1nccc(-c2[nH]c(C3(O)CCN(C)CC3)nc2-c2ccc(F)cc2)n1)c1ccccc1
bioavailability [1]: 10%
Inhibition (Mus musculus [7]): 83%
IC50 [8]: 2 nM
IC50 (Homo sapiens): 0.1 nM

C[C@H](Nc1nccc(-n2cc(C3(O)CCN(C)CC3)nc2-c2ccc(F)cc2)n1)c1ccccc1
Inhibition (Mus musculus [7]): 94%
IC50 [8]: 4 nM

C[C@H](Nc1cc(-c2oc(C3(O)CCN(C)CC3)nc2-c2ccc(F)cc2)ccn1)c1ccccc1
Inhibition (Mus musculus [7]): 21%
IC50 [8]: 9 nM
IC50 (Homo sapiens): 3 nM

C[C@H](Nc1nccc(-c2oc(C3(O)CCN(C)CC3)nc2-c2ccc(F)cc2)n1)c1ccccc1
Inhibition (Mus musculus [7]): 19%
IC50 [8]: 11 nM
IC50 (Homo sapiens): 8 nM

C[C@H](Nc1cc(-c2[nH]c(C3(O)CCN(C)CC3)nc2-c2ccc(F)cc2)ccn1)c1ccccc1
Inhibition (Mus musculus [7]): 42%
IC50 [8]: 7 nM
IC50 (Homo sapiens): 3 nM
